According to ChEMBL document CHEMBL6078712, “Triterpenoid phthalimides as selective anti-cancer agents targeting mitochondrial apoptosis” (Eur J Med Chem, 2025):
pIC50: −log10 of the molar value. Activity calls are given as the source filed them. The rule behind the calls is not given here.

Assays:
CCRF-CEM [1] = assay: Cytotoxicity against human CCRF-CEM cells assessed as inhibition of cell growth incubated for 72 hrs by MTS assay; assay type: functional, cell-based
Method in brief: (§1)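 MTS assay on eight human cancer lines and two non-tumour fibroblast lines. IC50 is the concentration that inhibits cell growth by 50 %. SD typically up to 15 % of the mean.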

CEM-DNR = assay: Cytotoxicity against human CEM-DNR cells assessed as inhibition of cell growth incubated for 72 hrs by MTS assay; assay type: functional, cell-based; method in brief: as §1
HCT-116 = assay: Cytotoxicity against human HCT-116 cells assessed as inhibition of cell growth incubated for 72 hrs by MTS assay; assay type: functional, cell-based; details: HCT-116, 72 h; method in brief: as §1
HCT 116 TP53(-/-) = assay: Cytotoxicity against human HCT116-p53-null cells assessed as inhibition of cell growth incubated for 72 hrs by MTS assay; assay type: functional, cell-based; method in brief: as §1
U2OS = assay: Cytotoxicity against human U2OS cells assessed as inhibition of cell growth incubated for 72 hrs by MTS assay; assay type: functional, cell-based; method in brief: as §1
[2] = Cytotoxicity against human MRC5 cells assessed as inhibition of cell growth incubated for 72 hrs by MTS assay; assay type: toxicity, cell-based; method in brief: as §1
CCRF-CEM [3] = assay: Induction of apoptosis in human CCRF-CEM cells assessed as late apoptotic cells at 1 times IC50 incubated for 24 hrs by Annexin V-FITC and PI staining based flow cytometric analysis (reference value: 0.4 %); assay type: functional
Method in brief: (§2)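 Washed in Ca2+-containing binding buffer, then stained 15 min at room temperature in the dark with Annexin V-FITC and propidium iodide (PI at half the kit-recommended level). Read at once by flow cytometry with a 488 nm laser, ≥10,000 cells. Debris excluded; quadrants viable, early apoptotic, late apoptotic/necrotic, necrotic. Three independent experiments.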

CCRF-CEM [4] = assay: Induction of apoptosis in human CCRF-CEM cells assessed as necrotic cells at 1 times IC50 incubated for 24 hrs by Annexin V-FITC and PI staining based flow cytometric analysis (reference value: 0.4 %); assay type: functional; method in brief: as §2
CCRF-CEM [5] = assay: Induction of apoptosis in human CCRF-CEM cells assessed as viable cells at 5 times IC50 incubated for 24 hrs by Annexin V-FITC and PI staining based flow cytometric analysis (reference value: 97.4 %); assay type: functional; method in brief: as §2
CCRF-CEM [6] = assay: Inhibition of DNA synthesis in human CCRF-CEM cells at 5 times IC50 incubated for 24 hrs by BrdU incorporation based flow cytometry; assay type: functional
Method in brief: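 Fixed in ice-cold 70 % ethanol, DNA denatured in 2 M HCl for 30 min, neutralised with borax. Stained with anti-BrdU plus FITC secondary, then PI/RNase A for 1 h. Flow cytometry; % BrdU-positive cells.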

CCRF-CEM [7] = assay: Inhibition of RNA synthesis in human CCRF-CEM cells at 1 times IC50 incubated for 24 hrs by BrU incorporation based flow cytometry; assay type: functional
Method in brief: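 Fixed in 1 % paraformaldehyde/0.05 % NP-40 (15 min at room temperature, then 4 °C overnight). Stained with cross-reacting anti-BrdU plus FITC secondary (45 min each), then PI/RNase A. Flow cytometry; % BrU-positive cells.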

CCRF-CEM [8] = assay: Induction of cell cycle arrest in human CCRF-CEM cells assessed as downregulation of AKT phosphorylation at 1 times IC50 incubated for 24 hrs by Western blotting analysis; assay type: functional, cell-based
Method in brief: (§3)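 30 µg protein per lane on SDS-PAGE, transferred to nitrocellulose, blocked in 5 % BSA/TBS-Tween. Primary antibodies overnight at 4 °C (Akt, P-Akt Ser473, STAT-3, caspase-3, PARP, cyclin D, cyclin A, Bcl-xL, Bak, Bid, Bim), then HRP secondary and ECL detection. GAPDH as loading control.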

CCRF-CEM [9] = assay: Induction of cell cycle arrest in human CCRF-CEM cells assessed as downregulation of Cyclin A expression at 5 times IC50 incubated for 24 hrs by Western blotting analysis; assay type: functional, cell-based; method in brief: as §3

CC(=O)O[C@H]1CC[C@]2(C)[C@H]3CC[C@@H]4[C@H]5[C@H](c6cc7c(c(-c8ccccc8)c6)C(=O)N(c6cc[nH]n6)C7=O)CC[C@]5(C(=O)O)CC[C@@]4(C)[C@]3(C)CC[C@H]2C1(C)C
pIC50 (CCRF-CEM [1]): 5.29 | pIC50 (CEM-DNR): 4.94 | pIC50 (HCT-116): 5.02 | pIC50 (HCT 116 TP53(-/-)): 4.86 | pIC50 (U2OS): 4.86 | IC50 at 72 h [2]: 22.6 µM | Activity (CCRF-CEM [3]): 2.4% | Activity (CCRF-CEM [4]): 0% | Activity (CCRF-CEM [5]): 86.5% | inhibition (INH) (CCRF-CEM [6]): 9.9% | inhibition (INH) (CCRF-CEM [7]): 23.8% | Activity (CCRF-CEM [8]): Active | Activity (CCRF-CEM [9]): Active
